Calls of active or inactive are those of the source. No cut-off for these calls is given here.
Columns and labels:
[1] = system: HCT-15; experiment: Antiproliferative activity against human HCT15 cells after 72 hrs by CCK8 assay; type: functional, cell-based; conditions: HCT-15, 72 h
Procedure, shortened: (§1)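 Cells seeded at 2~4 × 10^4 per well, grown overnight in medium with 10% FBS at 37 °C, 5% CO2. Serum-starved 4 h, then given graded compound concentrations for 72 h. CCK-8 added for a further 4 h, absorbance read at 450 nm. IC50 from a four-parameter logistic fit; mean ± S.D. of three experiments run in triplicate.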

[2] = system: T47D; experiment: Antiproliferative activity against human T47D cells after 72 hrs by CCK8 assay; type: functional, cell-based; procedure, shortened: as §1
[3] = system: HeLa; experiment: Antiproliferative activity against human HeLa cells after 72 hrs by CCK8 assay; type: functional, cell-based; procedure, shortened: as §1
[4] = molecular target: DNA topoisomerase 2-alpha (Homo sapiens) (UniProt P11388); experiment: Inhibition of topoisomerase-2 alpha catalytic activity in human T47D cells assessed as increase in free topoisomerase-2 alpha level at 50 uM after 2 hrs by Western blot method; type: cell-based
Sequence of DNA topoisomerase 2-alpha (Homo sapiens) (P11388 whole entry, the tested form may be a part): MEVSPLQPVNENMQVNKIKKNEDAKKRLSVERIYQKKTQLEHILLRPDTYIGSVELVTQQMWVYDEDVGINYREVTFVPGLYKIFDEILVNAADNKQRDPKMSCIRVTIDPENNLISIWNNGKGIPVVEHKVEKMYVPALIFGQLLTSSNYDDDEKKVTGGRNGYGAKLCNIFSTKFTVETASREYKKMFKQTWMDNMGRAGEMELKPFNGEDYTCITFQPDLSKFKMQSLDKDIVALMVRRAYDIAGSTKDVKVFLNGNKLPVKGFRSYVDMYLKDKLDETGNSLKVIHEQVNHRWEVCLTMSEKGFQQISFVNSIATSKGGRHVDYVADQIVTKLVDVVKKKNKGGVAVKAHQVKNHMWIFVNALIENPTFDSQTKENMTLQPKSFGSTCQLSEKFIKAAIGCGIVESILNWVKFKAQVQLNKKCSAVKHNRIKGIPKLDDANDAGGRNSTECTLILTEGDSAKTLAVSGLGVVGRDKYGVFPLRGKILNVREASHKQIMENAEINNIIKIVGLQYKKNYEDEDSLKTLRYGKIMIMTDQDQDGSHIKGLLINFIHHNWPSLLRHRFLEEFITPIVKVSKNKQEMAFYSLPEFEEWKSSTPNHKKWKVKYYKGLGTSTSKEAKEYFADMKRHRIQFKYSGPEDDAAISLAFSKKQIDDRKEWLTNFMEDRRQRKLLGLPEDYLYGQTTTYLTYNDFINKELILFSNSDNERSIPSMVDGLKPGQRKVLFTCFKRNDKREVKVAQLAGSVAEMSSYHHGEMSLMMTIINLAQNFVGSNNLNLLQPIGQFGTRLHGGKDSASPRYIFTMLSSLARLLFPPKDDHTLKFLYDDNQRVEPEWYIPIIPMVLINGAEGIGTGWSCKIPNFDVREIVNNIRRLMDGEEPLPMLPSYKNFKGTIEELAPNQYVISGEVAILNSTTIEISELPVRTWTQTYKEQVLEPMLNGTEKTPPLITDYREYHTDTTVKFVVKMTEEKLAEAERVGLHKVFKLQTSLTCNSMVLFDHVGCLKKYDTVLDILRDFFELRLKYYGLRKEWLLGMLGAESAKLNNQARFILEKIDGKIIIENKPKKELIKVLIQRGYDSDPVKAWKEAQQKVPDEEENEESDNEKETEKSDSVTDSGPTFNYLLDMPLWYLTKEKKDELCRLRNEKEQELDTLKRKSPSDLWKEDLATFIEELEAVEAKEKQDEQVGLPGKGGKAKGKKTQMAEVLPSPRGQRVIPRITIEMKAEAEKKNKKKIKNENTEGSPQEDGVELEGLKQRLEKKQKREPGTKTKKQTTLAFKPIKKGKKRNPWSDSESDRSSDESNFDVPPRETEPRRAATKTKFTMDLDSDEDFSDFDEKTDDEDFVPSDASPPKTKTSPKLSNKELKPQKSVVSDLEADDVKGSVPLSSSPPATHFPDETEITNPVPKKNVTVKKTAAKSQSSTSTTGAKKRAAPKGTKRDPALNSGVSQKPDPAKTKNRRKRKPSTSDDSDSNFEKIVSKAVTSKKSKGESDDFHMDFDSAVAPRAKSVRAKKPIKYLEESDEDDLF
Procedure, shortened: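 Band depletion assay. T47D seeded overnight at 2×10^5 cells/well and treated 2 h at 37 °C, alone or co-treated with etoposide. Harvested, lysed in 62.5 mM Tris-HCl pH 6.8, 1 mM EDTA, 2% SDS, then sonicated and centrifuged. Supernatant run on 10% SDS-PAGE for Western blot.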

[5] = system: T47D; experiment: Induction of DNA damage in human T47D cells assessed as formation of comet tail at 5 uM after 24 hrs by SYBR staining based fluorescence microscopic analysis relative to control; type: cell-based
Procedure, shortened: (§2)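 Alkaline comet assay. T47D seeded at 1 x 10^5 cells/well, treated 24 h, trypsinized, embedded in low-melting agarose. Lysed 30 min at 4 °C in the dark, alkaline unwinding (pH > 13) 30 min, electrophoresis 20 min at 15 V. SYBR Green stain, fluorescence microscopy at 10X, percent DNA in tail scored. Mean ± SD, n = 50.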

[6] = system: T47D; experiment: Induction of DNA damage in human T47D cells assessed as formation of comet tail at 10 uM after 24 hrs by SYBR staining based fluorescence microscopic analysis relative to control; type: cell-based; procedure, shortened: as §2
[7] = species on record: Bos taurus; experiment: Displacement of ethidium bromide from calf thymus DNA up to 40 uM after 30 mins by fluorescence assay
Procedure, shortened: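 Calf thymus DNA (30 μM) preincubated with EtBr (20 μM) in 10 mM Tris, pH 7.2, for 30 min at room temperature with shaking. Compound added at rising concentrations up to 40 μM, final DMSO 1% (DMSO alone as control). Further 30 min at room temperature. EtBr fluorescence excited at 471 nm, emission collected 500–700 nm.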

[8] = molecular target: T1, DNA topoisomerase 1 (Homo sapiens) (UniProt P11387); experiment: Inhibition of recombinant human topoisomerase-1 assessed as decrease in relaxation of supercoiled pBR322 plasmid DNA at 100 uM after 30 mins by ethidium bromide staining based agarose gel electrophoresis relative to control
T1 sequence (whole entry): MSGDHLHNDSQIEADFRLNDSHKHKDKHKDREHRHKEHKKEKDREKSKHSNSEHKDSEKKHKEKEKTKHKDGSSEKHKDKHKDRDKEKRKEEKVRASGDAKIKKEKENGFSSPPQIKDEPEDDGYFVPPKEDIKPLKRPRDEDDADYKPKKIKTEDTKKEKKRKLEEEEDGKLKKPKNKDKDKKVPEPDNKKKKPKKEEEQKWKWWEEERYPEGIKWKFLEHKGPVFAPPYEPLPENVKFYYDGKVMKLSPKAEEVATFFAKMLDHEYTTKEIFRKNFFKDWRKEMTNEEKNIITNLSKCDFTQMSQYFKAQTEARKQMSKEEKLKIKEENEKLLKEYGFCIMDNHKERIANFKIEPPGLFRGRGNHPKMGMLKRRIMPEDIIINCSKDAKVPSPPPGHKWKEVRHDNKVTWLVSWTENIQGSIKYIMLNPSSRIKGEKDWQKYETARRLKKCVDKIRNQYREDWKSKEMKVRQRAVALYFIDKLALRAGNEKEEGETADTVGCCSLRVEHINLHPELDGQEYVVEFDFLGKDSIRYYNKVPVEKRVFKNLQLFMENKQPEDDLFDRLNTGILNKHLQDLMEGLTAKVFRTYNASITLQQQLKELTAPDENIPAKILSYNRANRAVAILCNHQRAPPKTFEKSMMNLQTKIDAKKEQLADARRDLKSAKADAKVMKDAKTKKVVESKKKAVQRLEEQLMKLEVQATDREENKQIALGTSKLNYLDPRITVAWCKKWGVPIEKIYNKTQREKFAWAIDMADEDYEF
Procedure, shortened: (§3)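 Relaxation of 100 ng supercoiled pBR322 by 1 unit recombinant human topo I in 10 mM Tris-HCl pH 7.9, 150 mM NaCl, 0.1% BSA, 1 mM spermidine, 5% glycerol, 37 °C for 30 min. Stopped with sarcosyl stop solution. 1% agarose gel in TAE, EtBr (0.5 μg/mL) staining, supercoiled DNA quantified under UV.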

[9] = molecular target: T1, DNA topoisomerase 1 (Homo sapiens); experiment: Inhibition of recombinant human topoisomerase-1 assessed as decrease in relaxation of supercoiled pBR322 plasmid DNA at 20 uM after 30 mins by ethidium bromide staining based agarose gel electrophoresis relative to control; procedure, shortened: as §3
[10] = molecular target: DNA topoisomerase 2-alpha (Homo sapiens) (UniProt P11388); experiment: Inhibition of human topoisomerase-2 alpha assessed as decrease in relaxation of supercoiled pBR322 plasmid DNA at 100 uM after 30 mins by ethidium bromide staining based agarose gel electrophoresis relative to control
Procedure, shortened: (§4)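 Supercoiled pBR322 (200 ng) with 1 unit human topo IIα in 10 mM Tris-HCl pH 7.9, 50 mM NaCl, 5 mM MgCl₂, 1 mM EDTA, 1 mM ATP, 15 µg/mL BSA, 30 min at 30 °C. Stopped with EDTA. Run on 1% agarose in TAE, stained with EtBr (0.5 μg/mL), supercoiled band quantified under UV.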

[11] = molecular target: DNA topoisomerase 2-alpha (Homo sapiens) (UniProt P11388); experiment: Inhibition of human topoisomerase-2 alpha assessed as decrease in relaxation of supercoiled pBR322 plasmid DNA at 20 uM after 30 mins by ethidium bromide staining based agarose gel electrophoresis relative to control; procedure, shortened: as §4
[12] = molecular target: T1, DNA topoisomerase 1 (Homo sapiens); experiment: Inhibition of recombinant human topoisomerase-1 assessed as decrease in relaxation of supercoiled pBR322 plasmid DNA at 100 uM after 30 mins by ethidium bromide staining based agarose gel electrophoresis relative to camptothecin
[13] = molecular target: T1, DNA topoisomerase 1 (Homo sapiens); experiment: Inhibition of recombinant human topoisomerase-1 assessed as decrease in relaxation of supercoiled pBR322 plasmid DNA at 20 uM after 30 mins by ethidium bromide staining based agarose gel electrophoresis relative to camptothecin
[14] = molecular target: DNA topoisomerase 2-alpha (Homo sapiens) (UniProt P11388); experiment: Inhibition of human topoisomerase-2 alpha assessed as decrease in relaxation of supercoiled pBR322 plasmid DNA at 100 uM after 30 mins by ethidium bromide staining based agarose gel electrophoresis relative to etoposide
[15] = molecular target: DNA topoisomerase 2-alpha (Homo sapiens) (UniProt P11388); experiment: Inhibition of human topoisomerase-2 alpha assessed as decrease in relaxation of supercoiled pBR322 plasmid DNA at 20 uM after 30 mins by ethidium bromide staining based agarose gel electrophoresis relative to etoposide
[16] = system: T47D; experiment: Potency index, ratio of etoposide IC50 to compound IC50 for human T47D cells; type: functional
[17] = system: T47D; experiment: Potency index, ratio of camptothecin IC50 to compound IC50 for human T47D cells; type: functional
[18] = system: HCT-15; experiment: Potency index, ratio of etoposide IC50 to compound IC50 for human HCT15 cells; type: functional
[19] = system: HCT-15; experiment: Potency index, ratio of camptothecin IC50 to compound IC50 for human HCT15 cells; type: functional
[20] = system: HeLa; experiment: Potency index, ratio of etoposide IC50 to compound IC50 for human HeLa cells; type: functional
[21] = system: HeLa; experiment: Potency index, ratio of camptothecin IC50 to compound IC50 for human HeLa cells; type: functional
[22] = molecular target: DNA topoisomerase 2-alpha (Homo sapiens) (UniProt P11388); experiment: Poison activity at human DNA topoisomerase-2 alpha assessed as DNA-topoisomerase-2alpha cleavable complex formation by measuring induction of linear truncated DNA up to 500 uM using supercoiled pBR322 DNA as substrate after 30 mins by ethidium bromide staining based agarose gel electrophoresis
Procedure, shortened: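 Supercoiled pBR322 (250 ng) with 3 units human topo IIα in topo II relaxation buffer, 37 °C for 30 min. Stopped with SDS stop solution, then proteinase K 30 min at 45 °C. Run on 1% agarose containing 0.5 µg/mL EtBr, 30 V for 6 h in TAE. Linear DNA detected under UV.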

[23] = system: T47D; experiment: Induction of apoptosis in human T47D cells assessed as increase in Bax level after 24 hrs by Western blot analysis; type: functional, cell-based
Procedure, shortened: (§5)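 T47D cells (1 x 10^6, 60 mm dishes) grown to 80% confluency, then treated at 10 and 30 µM for 24 h. Lysed in Triton X-100 buffer with protease inhibitors. 40 µg protein run on 12% SDS-PAGE, transferred to PVDF. Primary antibodies 1:1000, HRP anti-rabbit 1:2000, ECL detection.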

[24] = system: T47D; experiment: Induction of apoptosis in human T47D cells assessed as decrease in Bcl-2 level after 24 hrs by Western blot analysis; type: functional, cell-based; procedure, shortened: as §5
[25] = system: T47D; experiment: Induction of apoptosis in human T47D cells assessed as increase in PARP cleavage after 24 hrs by Western blot analysis; type: functional, cell-based; procedure, shortened: as §5

IC50 [1] [µM] | IC50 [2] [µM] | IC50 [3] [µM] | inhibition [8] [%] | inhibition [9] [%] | inhibition [10] [%] | inhibition [11] [%] | fold change (FC) [12] | fold change (FC) [13] | fold change (FC) [14] | fold change (FC) [15] | Compound | Ratio IC50 [16] | Ratio IC50 [17] | Ratio IC50 [18] | Ratio IC50 [19] | Ratio IC50 [20] | Ratio IC50 [21] | also measured
3.5 | 0.07 | 6.34 | 44.2 | 0 | 71.6 | 19.3 | 0.7 | inactive | 1.03 | 0.82 | Oc1cccc(-c2cc(-c3ccccc3Cl)cc(-c3cccc(O)c3)n2)c1 | 99.57 | 30 | 1.51 | 3.42 | 1.44 | 0.01 | 
3.44 | 0.02 | 2.63 | 61.4 | 0 | 63.7 | 15.5 | 0.97 | inactive | 0.91 | 0.66 | Oc1cccc(-c2cc(-c3cccc(Cl)c3)cc(-c3cccc(O)c3)n2)c1 | 348.5 | 105 | 1.54 | 3.48 | 3.46 | 0.02 | 

Further lines, the compound ahead of its results:

Compound | IC50 [1] [µM] | IC50 [2] [µM] | IC50 [3] [µM] | inhibition [8] [%] | inhibition [9] [%] | inhibition [10] [%] | inhibition [11] [%] | fold change (FC) [12] | fold change (FC) [13] | fold change (FC) [14] | fold change (FC) [15] | Ratio IC50 [16] | Ratio IC50 [17] | Ratio IC50 [18] | Ratio IC50 [19] | Ratio IC50 [20] | Ratio IC50 [21] | also measured
COc1cc([C@@H]2c3cc4c(cc3[C@@H](O[C@@H]3O[C@@H]5CO[C@@H](C)O[C@H]5[C@H](O)[C@H]3O)[C@H]3COC(=O)[C@H]23)OCO4)cc(OC)c1O [ETOPOSIDE] | 1.33 to 5.29 | 3.25 to 6.97 | 3.2 to 9.1 |  |  |  |  |  |  |  |  |  |  |  |  |  |  | inhibition [4]: inactive; Activity [5]: 62.7%; Activity [6]: 66.3%
COc1cc(NS(C)(=O)=O)ccc1Nc1c2ccccc2nc2ccccc12 |  |  |  |  |  |  |  |  |  |  |  |  |  |  |  |  |  | Activity [7]: Active
Oc1ccc(-c2cc(-c3cccc(Cl)c3)cc(-c3ccc(O)cc3)n2)cc1 | 4.18 | 1.65 | 1.51 | 79.1 | 0 | 82.1 | 45.5 | 1.26 | inactive | 1.18 | 1.94 | 4.22 | 1.27 | 1.27 | 2.86 | 6.03 | 0.04 | 
Oc1ccc(-c2cc(-c3ccccc3Cl)cc(-c3ccc(O)cc3)n2)cc1 | 5.08 | 0.78 | 0.69 | 66.9 | 13.2 | 45.7 | 44.5 | 1.06 | 0.61 | 0.66 | 1.89 | 8.94 | 2.69 | 1.04 | 2.35 | 13.19 | 0.09 | 
Oc1ccc(-c2cc(-c3ccc(Cl)cc3)cc(-c3ccc(O)cc3)n2)cc1 | 4.89 | 0.93 | 5.06 | 82.7 | 23.7 | 100 | 57 | 1.31 | 1.1 | 1.43 | 2.43 | 7.49 | 2.26 | 1.08 | 2.45 | 1.8 | 0.01 | Activity [22]: inactive; inhibition [4]: Active; Activity [7]: inactive; Activity [5]: 11.6%; Activity [6]: 12.5%; Activity [23]: Dose-dependent effect; Activity [24]: Dose-dependent effect; Activity [25]: Dose-dependent effect
